In the EternaBench riboswitch data:

Test system: MS2 coat protein
Assay: apparent Kd, MS2 coat protein; higher = weaker binding; RNA-MaP array; FMN 200 µM where present
Method in brief: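 Stalled E. coli RNA polymerase transcribed each design on Illumina sequencing-chip clusters. The clusters were titrated with SNAP-549-labelled MS2 coat protein, starting at 0.7 or 1.5 nM and doubling up to 3 µM, first without ligand and then with constant ligand, in 100 mM Tris-HCl pH 7.5, 80 mM KCl, 4 mM MgCl2, BSA, DTT, yeast tRNA and Tween-20. Green signal was normalised to red-channel RNA signal and to the control-cluster median Fmax. The apparent Kd is the median of filtered binding-curve fits made for each cluster.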

[1] = designed as: OFF switch for flavin mononucleotide, no ligand
[2] = ligand present: flavin mononucleotide, designed as: OFF switch for flavin mononucleotide
[3] = designed as: ON switch for flavin mononucleotide, no ligand
[4] = ligand present: flavin mononucleotide, designed as: ON switch for flavin mononucleotide

Sequence	apparent Kd [1] [nM]	apparent Kd [2] [nM]	apparent Kd [3] [nM]	apparent Kd [4] [nM]
AUGCUGUCAGGAUAUCGUUAAUUUAGUUGUUUGUAUUAGUUCGAGAAGGGACAUGAGGAUCACCCAUGUUUGUA	30.8	37.4		
AGAAACUACGAGAAGGACAUGUGGUCCUUCAAAAACAUGAGGAUCACCCAUGUAGGAUAUCGUAGUUUCAGGAUCGUGAGAUCA	37.6	22.8		
UUCCUCGAAGGAUAUUCGACUAGGUACAUGAGGAUCACCCAUGUCAUGAGCCCAAUAGGCGAAGAAGGUCGAGUGU	23.5	34.6		
UAGCAUUGCCUUUGGUAGUGCUUUACAUGAGGAUCACCCAUGUAGGAUAUGGUAGGCUUUGCUUACCAGAAGGACAUGAUAAUU	52.9	166		
GUGCUCGUGUAAGGAUAUGCAGCCGUUUCGGCUGCAGAAGGUACUAUAAUACAUGAGGAUCACCCAUGUCUCUAUUGUUUGGUG			120	153
GUGGUACAUGAGGAUCACCCAUGUGUGGGCGCAUGAGGAUAUGUCAGUCCCUGAAGUACGAUAGAAGGCAUGGUGA			201	302
AUUUCAUUCCUUCGACCAUUACCGAGAAGGGUCCACAUGAGGAUCACCCAUGUGGUCCUGAGCGGACAGGAUAUCGGAGUCGGG	18.2	17.7		
UGGAUCAUCGGAGGAUAUCAUGUAGAUACAUGAGGAUCACCCAUGUCGUACGAGAGUACGGAGAUUGAGAAGGCCGAUGAUCCU			31.6	14.8
AAGAAGUGAGGAUAUGUCUGUGCGAAAAAAAAAAAGUGCAGACAGAAGGCACAUGAGGAUCACCCAUGUCAAAA	25.6	37.1		
GAGUUUACGUUUGACACUUAGCGAGAGGAUAUGGAAAACAAGACAUGAGGAUCACCCAUGUACUAUCAGAAGGCUCGAGUACGA			8.92	5.69
UUGGACGUCGUAGGAUAUGUAGGAUAUUCCUACAUGAGGAUCACCCAUGUUGACUUGGAAGAAGGACAGAAGGACGAUGUCCAU			22	4.06
GUAGCAUACCGAGGAUAUUCACCGGAAACGGAAACAUGAGGAUCACCCAUGUGGCGAAAGCCUUGGGAGAAGGCGGAAUGCUAC			195	24.5
GGGUACAUCGGAGGAUAUGAUGUAAAUACAUGAGGAUCACCCAUGUCGAUGGAGACAUCGGAGAUUGAGAAGGCCGAUGUACCG			88.2	32.2
UUUGUUUAUGUGAGGAUAUACUGUUUGUUUUGUUUGUAGAAGGUACAUGAGGAUCACCCAUGUUUUGUAUUUAU	21.5	18.8		
GCACUUAGAGUUGAACCGUUUCGAACAUGAGGAUCACCCAUGUAGGAUAUGCUAAUAGUAUUGAAGCAGAAGGACAAUAAGUGC	6.43	6.05		
UUUUAGUCAGGAUAUCGUUAAUUUAAUUGUUUGUAUUAGUUCGAGAAGGGACAUGAGGAUCACCCAUGUACUUU	23.7	24.5		
UAUAUAUAGUAAGGAUAUGUAUAUAUUCUAUAAACAGAAGGUACUGACAUGAGGAUCACCCAUGUUUUAGUGUGGGCAUGUAGA	33.9	30.5		
AAAAUGUGAGGAUAUCCGAAGGCGUCUGAUAGACGAGGCUAGGAGAAGGCACAUGAGGAUCACCCAUGUAAAAA	46.6	95.1		
GCGUGUCAUGUAGGAUAUGACACAGGAAACUGGUCAGAAGGACAUGAGGAUCACCCAUGUAAAAUGUUCAAGAAUAACACAUGC	50.6	185		
GGGAGACAUGAGGAUCACCCAUGUGAAAACGUGGCAGGAUAUCCAUGGAAACCAUACUGUGGAGAAGGGCCUUGUC			77.9	40.5
CCCAGAGAUGAGAAGGGACACGGGUGCUUUCUGACAUGAGGAUCACCCAUGUCAGGAUAUCAGCAUGGCGUCGGGAUGCCCGAC	7.24	5.8		
GAGAUGUGAGGAUAUCUAGACCGCGAAAGAGCCGCGGUCCGAGAGAAGGCACAUGAGGAUCACCCAUGUGAUGA	46.9	119		
UUGAUUAUACAAGGAUAUCAAUUGUAUACAAGUCUUACAUGAGGAUCACCCAUGUUAAAUUUUUUUGAGAAGGUGUGUUUUCAG			32.2	29.5
CAGUCUACAGGAUAUACAUGAGGAUCACCCAUGUUUAUCAACCUUCAGUAAUCCACAUGUAGAAGGGUAGACUG	19.7	21.4		
UACCACCGCACGGACACGUCGAGUCAGGAUAUACAUGAGGAUCACCCAUGUGAAGGCCGGUUCAUGUAGAAGGGACAGGCGUUG	49.8	100		
AAUUGGAUCCAGAAGGCAUGGACGACCCGUCACAUUAACAUGAGGAUCACCCAUGUCAAAAGACAUGAGGAUAUGGAUCCUAAA			752	31.8
CCUGGUUGGUAAGGAUAUCCUACACUGUUCUGACCCGUGCAAGCUACAUGAGGAUCACCCAUGUGGGAGAAGGUGCGUCAACGC	12.6	11.7		
ACAUAGUAAGGAUAUGCUGCUCGUCACUUGCGUGAUGAGUAGCAGAAGGUACAUGAGGAUCACCCAUGUAAAGA	30.1	20.3		

Sequence	apparent Kd [1] [nM]	apparent Kd [2] [nM]	apparent Kd [3] [nM]	apparent Kd [4] [nM]
UGGCUACAUGAGGAUCACCCAUGUCAGGAUAUGCCGUUGAAUUGACAUCAACGUACGGGUAGAAGGGACUGCGU	39.5	38.8		
AAUUACAUGUAGAAGGUACUAACAUAAGUGUUGUAAGGAUAUACCAAUUUAUUAGUUUUAAAGAUACAUGAGGAUCACCCAUGU			12.5	8.22
UGUCACCGUGCAGGAUAUGCCUGCACGUCGCGGGCAGAAGGGCACAUGAGGAUCACCCAUGUAGAGCUGGGCUCGUCAAGGGAG	9.05	9.85		
UGCUAGGAUGGGUCUAAUGGACCUCAGGAUAUGCUUGUACAUGAGGAUCACCCAUGUAACAUUGUGCAGAAGGGAGGAUCCACG			8.45	4.93
CCGCUGUGAGGAUAUUAGUAGUAGUCAGAAUAGACUAUUACUGAGAAGGCACAUGAGGAUCACCCAUGUGGCGG	22.4	31.7		
UGAUAGGACAGAGGAUAUACGUGCUAGAGAUACUAGCAAAAUUAAAUAACAUGAGGAUCACCCAUGUAGAAGGCUGUCCUAUCU	5.01	7.01		
CCGAUGAUAGGACAGGAUAUGACUGUCGUCACAUGAGGAUCACCCAUGUCCCGGCAAUGCCACCGUUAGAAGGGUCCUAUCUCGG			13.1	13
ACAUGAGGAUCACCCAUGUUCACAUAGGAUAUUGAUUAUAUUGGUUAUAGAAUAGUUAUAAUGCUCAAGAAGGAUGCCAGUUGU			11	8.94
GGUCGUCACAUAUACAUGAGGAUCACCCAUGUCAAAAGACAUGAGGAUAUGGAUAAUAAUAUAAACCAGAAGGCAUGGACGACC			961	59.6
GCAGGAUAAGUCAGGAUAUACCUAUGGAUACAUAGGUAGAAGGGACAUGAGGAUCACCCAUGUGACUCGCCUGC	29.5	100		
GCAGAUCAAGUGAGGAUAUCGUCUACCUCGGUAGUCGAGAAGGCACAUGAGGAUCACCCAUGUGAUUGAUCUGC	18.5	25.9		
UAAGAGUGAGGAUAUUCGUAGUACACGGAGACGUGUAUUACGGAGAAGGCACAUGAGGAUCACCCAUGUUCCUU	15.6	48.5		
UGAUCGAGAGAUCUUAGAUUCUGGUAGGAUAUACAUUAUGUAAAAUUUACAUGAGGAUCACCCAUGUAGAAGGACUAGAGUCUA	6.19	14.8		
AAAAAACAUGAGGAUCACCCAUGUCUUCGGACGUGAGGAUAUGUACAGACUUCGGUCUGUACAGAAGGCACGUCAA			31.3	19.2
GUACCUCAAGUGAGGAUAUGUCAUUACCGGUGAAGAUAGAAGGCACAUGAGGAUCACCCAUGUGUGGCUCCGUC	23.5	95.8		
CCGAGGCAAAUAAAACAUGAGGAUCACCCAUGUGAGUCUCAUGAGGAUAUGCAGGUCAAAGACUUGCAGAAGGCAUGGCUUCGG			1190	146
AAUUAUUUUUGAGGAUAUCGUGGUGAAACACCACGAGAAGGCGAGAUAAACAUGAGGAUCACCCAUGUGAGCCUGAUGCUUAUG	21.2	44.4		
GUCAGCUCGUGAGGAUAUACAUGUGCUGGAGACAGCACUAAUUAAAUCACAUGAGGAUCACCCAUGUAGAAGGCACGAGCUGAU	16.6	26.4		
GCAUGCAAGUAGAAGGACGGAUAUUUUGAAAACGUAGGAUAUACAGAAUCAUAUCCACAAGGUUACAUGAGGAUCACCCAUGUA	8.19	8.08		
UGCAUGUGAGGAUAUGUGUACUGUCUUUUGUUUAGAUGUACACAGAAGGCACAUGAGGAUCACCCAUGUAGUAC	126	27.8		
AAGUAGGCAGGAUAUACAUGAGGAUCACCCAUGUGCCCAUGAAAGGUACUUUCGAAAGGUAGAAGGGCCUACAA	16.5	35.6		
UCUUUGUUUGUGAGGAUAUCGAUAAAAUGGAUUGUCGAGAAGGCACAUGAGGAUCACCCAUGUGUGGGACAGCA	22.3	74.9		
AGUACUACAGGAUAUACAUGGGUGAUCCUCAUGUCCCUUCUACAUGAGGAUCACCCAUGUAGAAGGGUAGUACA	15.1	11.3		
GGCUGGUGACAGCAUCCAUCAAAACAUGAGGAUCACCCAUGUAGAAGGCUGUACGGUUACCGUACAGAGGAUAUACAAUGAUGC	13.7	28.5		
GCACUGGAUGUAGGAUAUCAGGACGAUAAGUCCUGAGAAGGACAUGAGGAUCACCCAUGUAAACCUCACCAGUGCUAUAAUAUA	15.5	21.1		
UGGUACAUCAUAGGAUAUCGUGUGUAAACAUGAGGAUCACCCAUGUCAUACGAGAGUAUGUCGAUCGAGAAGGGUGAUGUACCU			75.2	25.8
GAGGAGCAAGGAUAUACGAGGAUAUGGAAGGUUGGAGAGUGACAUGAGGAUCACCCAUGUAGAAGGUGCGAGGG	53.7	49.2		
